Screening data from PubChem.
Sampled rows, rich in hits. Any-hit rate of the full collection: about 3.7%.
KCNQ1 inh – inhibitors of human KCNQ1 channel, primary screen, cell-based, thallium flux, high-throughput | Potassium voltage-gated channel subfamily KQT member 1 (Homo sapiens), P51787 | CHO-K1 KCNQ1, FluxOR thallium flux fluorescence; hits give high values | B-score at 10 µM | 1.3% of 310,000 active | AID 2642, 2010;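 active = compounds whose thallium flux B-score, printed positive for inhibition, exceeds three library SD while starting fluorescence stays within three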;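 note: channel opened by potassium depolarization with thallium stimulus after 20 min compound exposure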
KCNK3 block – human KCNK3 channel inhibitors, primary screen, CHO cells, FluxOR thallium flux, B-score; Potassium channel subfamily K member 3 (Homo sapiens), O14649; FluxOR fluorescence; hits give low values; B-score at 10 µM; 0.84% of 340,000 active;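 active = B-score under library mean minus 4 SD, starting fluorescence ratio at most library mean plus 5 SD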;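 note: more negative B-score means stronger inhibition of thallium flux through KCNK3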
KCNQ1 pot – potentiators or activators of KCNQ1 channel, primary screen, cell-based, thallium flux, high-throughput | Potassium voltage-gated channel subfamily KQT member 1 (Homo sapiens), P51787 | CHO-K1 KCNQ1, thallium flux FluxOR fluorescence; hits give high values | B-score at 10 µM | 0.35% of 310,000 active;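 active = fluorescence ratio B-score, a plate-corrected score, at least three library SD, with initial intensity B-score within 5 SD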
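Assay system: CHO-K1 cells stably expressing KCNQ1. Medium: assay buffer for compound exposure, DMSO matched across wells. Timing: 37 °C overnight plating, 90-min dark dye load, 20-min compound pretreatment. Signal: kinetic FluxOR fluorescence, 10 s baseline plus 110 s post-stimulus.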
hERG rescue – hERG rescue from dofetilide block, primary screen, cell-based, CHO-hERG, FluxOR thallium flux, dofetilide IC70. Voltage-gated inwardly rectifying potassium channel KCNH2 (Homo sapiens), Q12809. dofetilide IC70 present. activation (rescue from dofetilide block), less the hit threshold, % at 10 µM. 0.51% of 310,000 active;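 active = activation above the mean of controls blocked by dofetilide plus 5 SD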;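 note: thallium influx through hERG after potassium depolarization seen as dye fluorescence rise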
Target sequence (Q12809 whole entry, looked up): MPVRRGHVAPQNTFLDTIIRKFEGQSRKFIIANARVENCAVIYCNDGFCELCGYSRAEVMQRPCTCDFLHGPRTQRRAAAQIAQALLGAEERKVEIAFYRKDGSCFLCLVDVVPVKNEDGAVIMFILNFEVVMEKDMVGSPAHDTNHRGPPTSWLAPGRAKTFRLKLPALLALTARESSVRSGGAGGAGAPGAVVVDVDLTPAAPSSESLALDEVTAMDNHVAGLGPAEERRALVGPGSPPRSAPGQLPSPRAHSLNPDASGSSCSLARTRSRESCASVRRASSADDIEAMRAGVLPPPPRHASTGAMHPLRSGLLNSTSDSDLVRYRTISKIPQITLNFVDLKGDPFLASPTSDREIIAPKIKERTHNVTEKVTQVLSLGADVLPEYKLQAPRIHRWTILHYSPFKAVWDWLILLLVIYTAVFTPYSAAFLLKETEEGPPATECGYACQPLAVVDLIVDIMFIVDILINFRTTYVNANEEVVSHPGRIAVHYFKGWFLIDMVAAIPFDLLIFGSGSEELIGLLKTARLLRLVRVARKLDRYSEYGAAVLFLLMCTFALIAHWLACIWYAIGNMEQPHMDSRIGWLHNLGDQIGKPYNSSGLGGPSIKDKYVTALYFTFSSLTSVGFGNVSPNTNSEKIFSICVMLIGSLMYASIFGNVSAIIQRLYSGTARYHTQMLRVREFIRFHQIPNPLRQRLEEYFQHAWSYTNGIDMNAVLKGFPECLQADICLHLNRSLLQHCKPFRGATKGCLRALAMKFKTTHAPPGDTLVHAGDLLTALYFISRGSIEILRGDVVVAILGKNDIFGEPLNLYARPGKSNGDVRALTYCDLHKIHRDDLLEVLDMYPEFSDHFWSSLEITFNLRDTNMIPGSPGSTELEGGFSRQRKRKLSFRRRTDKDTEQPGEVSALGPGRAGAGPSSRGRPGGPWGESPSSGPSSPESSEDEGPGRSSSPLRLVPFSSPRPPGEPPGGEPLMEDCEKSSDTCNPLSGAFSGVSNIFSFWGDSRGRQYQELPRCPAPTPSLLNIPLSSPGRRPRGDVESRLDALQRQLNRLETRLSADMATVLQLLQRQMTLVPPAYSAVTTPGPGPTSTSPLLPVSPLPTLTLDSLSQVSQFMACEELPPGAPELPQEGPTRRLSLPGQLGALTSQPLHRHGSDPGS
Kir21 block – inhibitors of mouse Kir2.1 inward-rectifier potassium channel; HEK293-Kir2.1, FluxOR thallium flux fluorescence; hits give low values; B-score at 10 µM; 0.85% of 310,000 active; AID 1672, 2009;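 active = fluorescence ratio B-score at or below minus 3 SD of library scores, with starting-brightness B-score within 2 SD, cut at about -4.2 in these data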;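 note: channel flux triggered by added potassium and thallium sulfate stimulus; B-score of peak minus minimum fluorescence over baseline after thallium stimulus; more negative B-score means stronger Kir2.1 block with less thallium influx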
KCNK9 block – KCNK9 potassium channel inhibitors, primary screen, HEK293 cells, thallium flux; Potassium channel subfamily K member 9 (Homo sapiens), Q9NPC2; FluxOR thallium flux fluorescence; hits give low values; B-score at 10 µM; 1.2% of 310,000 active; AID 488922, 2010;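 active = ratio B-score over 3 SD below the library mean, with starting fluorescence within 5 SD of its mean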;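 note: negative B-score means less thallium flux so channel inhibition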
KCNK9 inh conf – KCNK9 potassium channel inhibitors, confirmation, HEK293 cells, thallium flux, duplicate; shares compounds with KCNK9 block; 43% of 4,900 active; FluxOR thallium flux fluorescence; inhibition, % at 10 µM;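 active = thallium signal inhibited by more than 5 SD of the compound-free buffer control wells, on both duplicate plates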;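 note: 0% = assay buffer control wells without compound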
Kir2-1 spec – mouse Kir2.1 channel inhibition, confirmation, selectivity assay for KCNK9 modulator project, cell-based, HEK293, thallium flux; shares compounds with KCNK9 block; Kir2.1 cells, FluxOR thallium flux fluorescence; inhibition, % at 10 µM; 4% of 4,900 active; AID 492993, 2010;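 active = thallium signal drop more than 5 SD beyond the mean of the no-compound control wells, seen in both duplicate plates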;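 note: signal is fluorescence rise after thallium addition divided by baseline fluorescence; plate controls were assay buffer only for no effect and full block by chlorpromazine control for full effect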
HEK293 Tl ctr – thallium flux in non-induced HEK293 cells, confirmation, counter-screen for KCNK9 inhibitor project, cell-based, second counter screen, non-induced KCNK9-HEK293; shares compounds with KCNK9 block; FluxOR thallium flux; inhibition, % at 10 µM; 40% of 4,900 active; AID 492997, 2010;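 active = thallium signal drop beyond 5 SD of the untreated control mean, on both duplicate plates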;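 note: plate controls were buffer only IC0 wells for no effect and SID17386958 at its maximal inhibitory level for full effect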
Active calls of the source: *; i = inactive; / = not tested or not shown.

SMILES	KCNQ1 inh	KCNK3 block	KCNQ1 pot	hERG rescue	Kir21 block	KCNK9 block	KCNK9 inh conf	Kir2-1 spec	HEK293 Tl ctr
O=C(O)C[C@H]1c2cc(C(F)(F)F)ccc2S(=O)(=O)N1C1CCN(Cc2ccccc2)CC1	i	i	i	1	-0.53	i	/	/	/
O=C(Nc1nnc(-c2ccc3c(c2)CCCC3)o1)c1ccc(Cl)cc1Cl	i	i	52*	19*	3	i	i	i	i
CC/C(=N\NC(=S)Nc1cccc(C)c1)c1ccccc1	i	i	12*	6.9*	-0.61	i	i	i	i
O=C(COC(=O)c1ccc(O)cc1)Nc1cccc(S(=O)(=O)N2CCCCC2)c1	i	i	i	-16	-0.37	i	/	/	/
Cc1ccc(S(=O)(=O)N(C)CC(=O)N2CCCc3ccccc32)cc1	i	i	i	-16	0.23	i	/	/	/
COCCn1c(C)cc(C(=O)COC(=O)c2c(C)nn(Cc3ccccc3)c2C)c1C	i	i	i	-6	-1.1	i	i	i	i
Cc1ccc(S(=O)(=O)N2CCN(C(=O)c3ccc4ccccc4n3)CC2)c(C)c1	/	i	/	/	/	/	/	/	/
Cc1c(NC(=S)NC(=O)C2CCCCC2)c(=O)n(-c2ccccc2)n1C	i	i	i	-5	2	i	/	/	/
Cc1cc(C)c(S(=O)(=O)c2ccccc2)c(OC(=O)c2ccc(Cl)cc2Cl)n1	/	i	/	/	/	/	/	/	/
Cc1ccc(S(=O)(=O)N2CCN(C(=O)c3c(-c4ccccc4)noc3C)CC2)cc1	i	i	i	-5	0.57	i	/	/	/
COc1ccc(N2C(=O)CC(NCCNc3ccc([N+](=O)[O-])cn3)C2=O)cc1 (stereo not given)	i	i	i	-9	-0.05	i	/	/	/
Cc1cc(Br)ccc1OCCCCN1CCCCC1	i	i	i	-16	-0.21	i	/	/	/
CSc1ccccc1NC(=O)c1ccc(CN2CCOCC2)cc1	i	i	i	-5	-0.23	-11*	i	i	i
CC1CN(C(=S)NC(=O)c2ccco2)CC(C)O1 (stereo not given)	i	i	i	-7	-1.3	i	/	/	/
Cc1ccc(/C=N/Nc2nc(C(C)(C)C)cs2)o1	i	i	18*	10*	-1.2	i	i	i	i
COc1ccc(C(=O)C2CCCN(C(=O)c3cc(C(C)C)no3)C2)cc1F (stereo not given)	i	i	i	-5	-0.01	i	i	i	i
COc1ccc(CNC(=O)C[C@H]2C(=O)N(c3ccccc3)C[C@@H]2Cc2ccccc2)cc1	i	i	i	-5	-1.1	-9.9*	60%*	i	i
CCOC(=O)c1cc(S(=O)(=O)N2CCC(C)CC2)cn1C	i	i	i	-2	-0.01	i	/	/	/
CCN1C(=O)/C(=C\c2nc3ccccc3c(=O)n2CC)c2ccccc21	i	i	i	-15	0.07	i	i	i	i
Cc1ccc(Nc2nc(-c3ccccc3)cs2)nc1	i	i	i	-5	0.9	i	/	/	/
